Published values collected from several papers.
Compare with care: the assays were run in different laboratories.
Target: RAC-alpha serine/threonine-protein kinase (AKT1, Homo sapiens, UniProt P31749)

CC1=C(C#N)[C@@H](c2ccc3[nH]nc(C)c3c2)C(C#N)=C(c2ccc(Cl)cc2)N1  remaining binding (cell-free assay, competition with immobilised ligand; 1 µM): 100%
Nc1nc(NC2CCCCC2)sc1C(=O)c1ccccc1  remaining activity (enzyme activity, inhibitor; 10 µM): 85%
Nc1c(C(=O)NCc2ccc(C(=O)NCCCC3CCCCC3)cc2)cnn1-c1ccccc1  remaining binding (cell-free assay, competition with immobilised ligand; 0.1 µM): 100%
COc1cc2ncnc(Nc3ccc(Oc4ccccc4)c(C)c3C)c2cc1OC  inhibition (enzyme activity, inhibitor; 1 µM): 2%
O=C(O)[C@@H]1[C@@H](Cn2nnc3ccccc3c2=O)CC[C@H]1C(=O)c1ccc(OCCC2CCOCC2)cc1  remaining binding (cell-free assay, competition with immobilised ligand; 1 µM): 75%
C[C@@H]1CCN(C(=O)CC#N)C[C@@H]1N(C)c1ncnc2[nH]ccc12  remaining signal (cell-free assay, inhibitor; 0.5 µM): 90.3%
Cc1cc(NC(=O)c2cccc3cc(-c4cccc5[nH]nc(N)c45)ccc23)ccc1F  activity vs control (enzyme activity, inhibitor; 0.1 µM): 107%
CCCOc1ccc(OC)c(F)c1C(=O)c1ccc(C(=O)N[C@@H]2CNC[C@H]2NC(=O)c2ccc3[nH]ncc3c2)cc1  remaining activity (enzyme activity, inhibitor; 10 µM): 20%
CSc1nc(C)c(-c2ccnc(Nc3ccc(N4CCOCC4)cc3)c2)[nH]1  inhibition (enzyme activity, inhibitor; 10 µM): -2.9%
CCOc1cc(-c2nncn2C)ccc1Nc1ncc2cc(C)nc(NCC(C)(C)C)c2n1  inhibition (enzyme activity, inhibitor, FRET; 1 µM): < 15%
CNC(=O)c1cc(Oc2ccc(NC(=O)Nc3ccc(Cl)c(C(F)(F)F)c3)cc2)ccn1  inhibition (enzyme activity, inhibitor; 10 µM): -3%
CC(C)(O)[C@H]1CC[C@H](Nc2ccc3ncc(-c4cccc(C(F)(F)F)c4)n3n2)CC1  remaining activity (enzyme activity, inhibitor; 1 µM): 93.2%
CCS(=O)(=O)c1cc2cc(C[C@](O)(CC(C)(C)c3ccc(F)cc3C(N)=O)C(F)(F)F)[nH]c2cn1  remaining binding (cell-free assay, competition with immobilised ligand; 1 µM): 100%
Cn1cncc1C1=CN(c2ncnc3[nH]cnc23)CCS1  inhibition (enzyme activity, inhibitor, radiometric; 50 nM): 25.1%
CN(C)C1CCN(CC#Cc2nn(C3CCCC3)c3nc(NCc4ccccc4)ncc23)C1 (stereo not drawn)  inhibition (enzyme activity, inhibitor, FRET; 10 µM): 7%
Cc1sc(C(=O)NC2COC2)cc1-n1cc(NC(=O)Nc2c(F)cccc2Cl)cn1  remaining activity (enzyme activity, inhibitor; 10 µM): 105%
O=C1Nc2ccc(Cl)cc2C1=Cc1cc(Cl)c(O)c(Cl)c1  remaining signal (cell-free assay; 0.5 µM): 97.9%
COCCOc1nc(-c2ccc(Cl)nc2)nc2c1CN(C(=O)c1ncn3ccccc13)CC2  remaining binding (cell-free assay, competition with immobilised ligand; 0.1 µM): 82%
Nc1ncnc2occ(-c3ccc(NC(=O)Nc4cc(C(F)(F)F)ccc4F)cc3)c12  remaining signal (cell-free assay, inhibitor; 20 µM): 100%
CCC(=N\O)/C(C)=C/c1ccc(F)cc1  remaining binding (cell-free assay, competition with immobilised ligand; 1 µM): 82%
Cc1cnc(NC2CCOCC2)nc1-n1cnc(C(=O)NC(CN)c2cc(F)cc(Cl)c2)c1 (stereo not drawn)  remaining activity (enzyme activity, inhibitor, radiometric; 1 µM): 89%
